Active and inactive are the calls of the source. No cut-off for these calls is given here.
Columns and labels:
[1] = target: T1, Epidermal growth factor receptor (Homo sapiens, UniProt P00533); test: Inhibition of EGFR phosphorylation in EGF-stimulated human A-431 cells harboring wild type EGFR at 100 nM and measured after 2 hrs by Western blot analysis; format: cell-based
Procedure, shortened: (§1)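 Cells treated with compound for 2 h, then stimulated with EGF for 15 min and lysed. Lysates cleared at 12,000 × g (10 min, 4 °C), protein measured by Bradford assay, and equal amounts run on 8% SDS-PAGE and blotted to nitrocellulose. Probed for p-EGFR (Y1068), EGFR, p-ERK (T202/Y204), ERK, with tubulin or GAPDH as loading controls.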

[2] = tested on: NCI-H1975; test: Inhibition of Erk signalling in EGF-stimulated human NCI-H1975 cells harboring EGFR L858R/T790M double mutant assessed as decrease in p-ERK level at 0.1 to 100 nM and measured after 2 hrs by Western blot analysis; format: cell-based; details: dose 0.1-100 nM; procedure, shortened: as §1
[3] = tested on: NCI-H1975; test: Inhibition of Akt signalling in EGF-stimulated human NCI-H1975 cells harboring EGFR L858R/T790M double mutant assessed as […] at 0.1 to 100 nM and measured after 2 hrs by Western blot analysis; format: cell-based; details: dose 0.1-100 nM
[4] = tested on: Epidermal growth factor receptor (Homo sapiens), P00533 [L858R,T790M]; test: Inhibition of EGFR phosphorylation in EGF-stimulated human NCI-H1975 cells harboring EGFR L858R/T790M double mutant at 0.1 to 100 nM and measured after 2 hrs by Western blot analysis; format: cell-based; details: dose 0.1-100 nM; procedure, shortened: as §1
[5] = tested on: NCI-H1975; test: Antiproliferative activity against human NCI-H1975 cells harboring EGFR L858R/T790M double mutant assessed as inhibition of cell proliferation incubated for 72 hrs by sulforhodamine B colorimetric assay; format: functional, cell-based; details: NCI-H1975, 72 h
[6] = tested on: A-431; test: Antiproliferative activity against human A-431 cells harboring wild type EGFR assessed as inhibition of cell proliferation incubated for 72 hrs by sulforhodamine B colorimetric assay; format: functional, cell-based; details: A-431, 72 h
[7] = target: Epidermal growth factor receptor (Homo sapiens, UniProt P00533, L858R/T790M); test: Inhibition of EGFR L858R/T790M mutant (unknown origin) expressed in baculovirus expression system by ELISA
[8] = target: T1, Epidermal growth factor receptor; test: Inhibition of wild type EGFR (unknown origin) expressed in baculovirus expression system by ELISA
[9] = Toxicity in BALB/c nude mouse xenografted with human NCI-H1975 cells harboring EGFR L858R/T790M mutant assessed as morphological changes in kidney at 15 to 30 mg/kg, po for 18 days by hematoxylin and eosin staining based microscopic analysis; format: organism-based; details: in vivo, 432 h, dose 15-30 mg/kg, time 18 day
Procedure, shortened: (§2)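 H1975 subcutaneous xenografts were grown in female BALB/cA nu/nu mice (n = 6 per group), dosed at 15 or 30 mg/kg/day for 18 days or with vehicle. At the end the mice were sacrificed. Heart, kidney and liver were harvested, processed and stained with hematoxylin and eosin for routine histological examination.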

[10] = Toxicity in BALB/c nude mouse xenografted with human NCI-H1975 cells harboring EGFR L858R/T790M mutant assessed as morphological changes in liver at 15 to 30 mg/kg, po for 18 days by hematoxylin and eosin staining based microscopic analysis; format: organism-based; details: in vivo, 432 h, dose 15-30 mg/kg, time 18 day; procedure, shortened: as §2
[11] = tested on: Epidermal growth factor receptor (Homo sapiens), P00533 [L858R,T790M]; test: In vivo inhibition of EGFR in BALB/c nude mouse xenografted with human NCI-H1975 cells harboring EGFR L858R/T790M mutant assessed as decrease in phosphorylated-EGFR level at 15 to 30 mg/kg, po for 18 days by western blot analysis; format: functional, organism-based; details: dose 15-30 mg/kg, time 18.0 day
[12] = tested on: NCI-H1975; test: Antitumor activity against human NCI-H1975 cells harboring EGFR L858R/T790M mutant xenografted in BALB/c nude mouse assessed as tumor cell proliferation at 15 to 30 mg/kg, po for 18 days by Ki-67 staining based immunohistochemical analysis; format: functional, organism-based; details: dose 15-30 mg/kg, time 18.0 day
Procedure, shortened: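 H1975 xenograft tumors from nude mice (n = 6/group, daily dosing 18 days) were harvested, fixed in 10% formalin, paraffin-embedded and cut into 5 µm sections. Sections deparaffinized and incubated with primary anti-Ki-67 antibody at room temperature; immunoreactivity visualized with DAB.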

[13] = Toxicity in BALB/c nude mouse xenografted with human NCI-H1975 cells harboring EGFR L858R/T790M mutant assessed as morphological changes in heart at 15 to 30 mg/kg, po for 18 days by hematoxylin and eosin staining based microscopic analysis; format: organism-based; details: in vivo, 432 h, dose 15-30 mg/kg, time 18 day; procedure, shortened: as §2
[14] = Toxicity in BALB/c nude mouse xenografted with human NCI-H1975 cells harboring EGFR L858R/T790M mutant assessed as body weight loss at 15 to 30 mg/kg, po for 18 days; format: organism-based; details: in vivo, 432 h, dose 15-30 mg/kg, time 18 day
Procedure, shortened: (§3)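 Female BALB/cA nu/nu mice were given 1 × 10^6 H1975 cells in 0.1 mL PBS subcutaneously in the right flank. At an average tumour volume of 100 mm3 (about 18 days post-implantation) they were randomised, n = 6 per group. Groups received 15 or 30 mg/kg/day for 18 consecutive days or vehicle. Mice were kept at constant room temperature, 12/12-h light/dark, with standard diet and water ad lib.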

[15] = Toxicity in BALB/c nude mouse xenografted with human NCI-H1975 cells harboring EGFR L858R/T790M mutant assessed as mortality at 15 to 30 mg/kg, po for 18 days; format: organism-based; details: in vivo, 432 h, dose 15-30 mg/kg, time 18 day; procedure, shortened: as §3
[16] = tested on: NCI-H1975; test: Antitumor activity against human NCI-H1975 cells harboring EGFR L858R/T790M mutant xenografted in BALB/c nude mouse assessed as tumor growth inhibition at 30 mg/kg, po for 18 days; format: functional; details: NCI-H1975, 432 h, time 18 day, read-out: TGI
Procedure, shortened: (§4)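 H1975 cells (1 × 10^6 in 0.1 mL PBS) injected subcutaneously into the right flank of female nude mice. At mean tumor volume of about 100 mm3 (roughly 18 days), mice randomized, n = 6 per group, and dosed once daily for 18 days against a vehicle group. Tumor volume (0.5 × L × W²) measured every 2–3 days; tumors weighed at sacrifice. Data given as mean ± SEM.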

[17] = tested on: NCI-H1975; test: Antitumor activity against human NCI-H1975 cells harboring EGFR L858R/T790M mutant xenografted in BALB/c nude mouse assessed as tumor growth inhibition at 15 mg/kg, po for 18 days; format: functional; details: NCI-H1975, 432 h, time 18 day, read-out: TGI; procedure, shortened: as §4
[18] = Oral bioavailability in Sprague-Dawley rat at 10 mg/kg and measured after 24 hrs by LC-MS/MS analysis; format: ADME, organism-based; details: in vivo
Procedure, shortened: (§5)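 Male Sprague–Dawley rats (190–220 g) dosed by oral gavage at 10 mg/kg in 5% DMSO / 95% HP-β-CD aqueous solution (20%); iv reference arm at 1 mg/kg. Blood sampled at 0.25, 0.5, 1, 2, 4, 6, 8 and 24 h, centrifuged (8000 × g, 6 min), and plasma quantified by LC–MS/MS.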

[19] = AUC (0 to infinity) in Sprague-Dawley rat at 10 mg/kg, po and measured after 24 hrs by LC-MS/MS analysis; format: ADME, organism-based; set-up: dose 10 mg/kg, time 24 hrs, route po; details: in vivo; procedure, shortened: as §5
[20] = Cmax in Sprague-Dawley rat at 10 mg/kg, po and measured after 24 hrs by LC-MS/MS analysis; format: ADME, organism-based; set-up: dose 10 mg/kg, time 24 hrs, route po; details: in vivo; procedure, shortened: as §5
[21] = Half life in Sprague-Dawley rat at 10 mg/kg, po and measured after 24 hrs by LC-MS/MS analysis; format: ADME, organism-based; details: in vivo; procedure, shortened: as §5
[22] = Volume of distribution at steady state in Sprague-Dawley rat at 1 mg/kg, iv and measured after 24 hrs by LC-MS/MS analysis; format: ADME, organism-based; details: in vivo, read-out: Vdss
[23] = Clearance in Sprague-Dawley rat at 1 mg/kg, iv and measured after 24 hrs by LC-MS/MS analysis; format: ADME, organism-based; details: in vivo
[24] = AUC (0 to infinity) in Sprague-Dawley rat at 1 mg/kg, iv and measured after 24 hrs by LC-MS/MS analysis; format: ADME, organism-based; set-up: time 24 hrs, dose 1 mg/kg, route iv; details: in vivo
[25] = Half life in Sprague-Dawley rat at 1 mg/kg, iv and measured after 24 hrs by LC-MS/MS analysis; format: ADME, organism-based; details: in vivo
[26] = Cmax in Sprague-Dawley rat at 1 mg/kg, iv and measured after 24 hrs by LC-MS/MS analysis; format: ADME, organism-based; set-up: dose 1 mg/kg, time 24 hrs, route iv; details: in vivo
[27] = target: Tyrosine-protein kinase BTK (Homo sapiens) (UniProt Q06187); test: Inhibition of BTK (unknown origin) at 1000 nM by DiscoverX KINOMEscan assay
[28] = target: Focal adhesion kinase 1 (Homo sapiens) (UniProt Q05397); test: Inhibition of FAK (unknown origin) at 1000 nM by DiscoverX KINOMEscan assay
[29] = target: Insulin receptor (Homo sapiens) (UniProt P06213); test: Inhibition of INSR (unknown origin) at 1000 nM by DiscoverX KINOMEscan assay
[30] = target: Tyrosine-protein kinase JAK2 (Homo sapiens) (UniProt O60674); test: Inhibition of JAK2 (unknown origin) at 1000 nM by DiscoverX KINOMEscan assay
[31] = tested on: Epidermal growth factor receptor (Homo sapiens), P00533 [L858R,T790M]; details: NCI-H1975, dose 10.0 nM, time 2.0 hrs

Epidermal growth factor receptor (Homo sapiens), P00533 [L858R,T790M], sequence (P00533 whole entry T790M/L858R, looked up): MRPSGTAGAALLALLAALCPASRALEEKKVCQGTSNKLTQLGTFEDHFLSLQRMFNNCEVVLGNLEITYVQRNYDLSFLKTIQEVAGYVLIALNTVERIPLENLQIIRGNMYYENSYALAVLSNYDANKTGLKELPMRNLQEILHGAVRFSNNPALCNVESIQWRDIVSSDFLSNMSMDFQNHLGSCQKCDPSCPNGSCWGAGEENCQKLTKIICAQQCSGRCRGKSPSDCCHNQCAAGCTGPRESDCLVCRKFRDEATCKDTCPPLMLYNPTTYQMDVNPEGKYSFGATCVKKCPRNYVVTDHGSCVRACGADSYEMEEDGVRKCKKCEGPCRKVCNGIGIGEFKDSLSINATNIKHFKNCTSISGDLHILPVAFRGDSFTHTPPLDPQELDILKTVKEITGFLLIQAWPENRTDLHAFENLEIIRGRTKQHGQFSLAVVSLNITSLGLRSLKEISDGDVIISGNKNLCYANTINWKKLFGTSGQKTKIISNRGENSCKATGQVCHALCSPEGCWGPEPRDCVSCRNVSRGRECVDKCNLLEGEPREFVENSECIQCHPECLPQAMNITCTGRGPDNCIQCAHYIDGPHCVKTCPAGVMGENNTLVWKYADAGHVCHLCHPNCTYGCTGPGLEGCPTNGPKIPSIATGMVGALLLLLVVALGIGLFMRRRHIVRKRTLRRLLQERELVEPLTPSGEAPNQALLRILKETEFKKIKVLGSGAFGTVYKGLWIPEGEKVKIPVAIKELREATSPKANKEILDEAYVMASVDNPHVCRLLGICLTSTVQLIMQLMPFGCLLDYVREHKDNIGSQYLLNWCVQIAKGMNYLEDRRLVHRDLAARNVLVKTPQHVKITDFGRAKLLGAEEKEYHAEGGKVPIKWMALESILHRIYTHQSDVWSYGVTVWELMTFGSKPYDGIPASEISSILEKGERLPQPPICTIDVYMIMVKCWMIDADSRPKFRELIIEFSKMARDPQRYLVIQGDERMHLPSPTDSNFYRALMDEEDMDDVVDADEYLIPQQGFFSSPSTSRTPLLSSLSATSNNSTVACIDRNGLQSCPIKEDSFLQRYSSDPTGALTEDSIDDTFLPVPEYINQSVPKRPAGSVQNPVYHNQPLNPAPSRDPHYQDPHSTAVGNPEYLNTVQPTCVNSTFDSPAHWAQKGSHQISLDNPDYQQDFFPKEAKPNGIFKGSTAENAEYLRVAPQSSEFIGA
T1 sequence (P00533 whole entry): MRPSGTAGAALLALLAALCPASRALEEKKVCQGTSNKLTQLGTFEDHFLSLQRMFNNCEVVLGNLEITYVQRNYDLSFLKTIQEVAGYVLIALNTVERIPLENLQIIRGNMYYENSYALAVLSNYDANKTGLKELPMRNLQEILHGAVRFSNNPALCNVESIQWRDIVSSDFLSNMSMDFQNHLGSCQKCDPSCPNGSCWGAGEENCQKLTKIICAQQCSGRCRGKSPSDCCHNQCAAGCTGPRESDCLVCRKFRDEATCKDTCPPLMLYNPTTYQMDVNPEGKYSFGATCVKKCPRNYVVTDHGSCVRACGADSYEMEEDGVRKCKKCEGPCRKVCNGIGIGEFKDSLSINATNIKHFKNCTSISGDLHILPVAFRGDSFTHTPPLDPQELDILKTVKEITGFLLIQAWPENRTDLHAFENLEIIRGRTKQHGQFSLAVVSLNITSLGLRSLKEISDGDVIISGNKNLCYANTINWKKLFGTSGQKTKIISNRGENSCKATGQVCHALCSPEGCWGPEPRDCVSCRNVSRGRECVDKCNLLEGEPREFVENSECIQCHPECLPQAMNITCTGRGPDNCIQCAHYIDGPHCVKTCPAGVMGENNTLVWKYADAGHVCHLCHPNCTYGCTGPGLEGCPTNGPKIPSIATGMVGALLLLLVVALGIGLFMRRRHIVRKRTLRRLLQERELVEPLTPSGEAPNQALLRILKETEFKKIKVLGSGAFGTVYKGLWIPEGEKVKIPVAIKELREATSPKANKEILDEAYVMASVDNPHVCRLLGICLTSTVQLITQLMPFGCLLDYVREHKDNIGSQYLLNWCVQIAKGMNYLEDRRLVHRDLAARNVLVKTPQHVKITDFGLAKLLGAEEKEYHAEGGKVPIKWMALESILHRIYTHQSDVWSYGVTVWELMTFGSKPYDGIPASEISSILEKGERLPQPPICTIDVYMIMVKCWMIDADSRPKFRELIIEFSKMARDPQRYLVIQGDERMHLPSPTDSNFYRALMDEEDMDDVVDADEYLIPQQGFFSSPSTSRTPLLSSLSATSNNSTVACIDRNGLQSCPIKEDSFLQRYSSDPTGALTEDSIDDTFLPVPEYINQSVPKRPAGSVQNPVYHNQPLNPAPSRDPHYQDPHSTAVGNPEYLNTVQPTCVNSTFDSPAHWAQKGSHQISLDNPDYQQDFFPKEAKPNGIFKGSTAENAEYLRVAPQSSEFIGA
Insulin receptor (Homo sapiens), sequence (P06213 28-758 limits assumed): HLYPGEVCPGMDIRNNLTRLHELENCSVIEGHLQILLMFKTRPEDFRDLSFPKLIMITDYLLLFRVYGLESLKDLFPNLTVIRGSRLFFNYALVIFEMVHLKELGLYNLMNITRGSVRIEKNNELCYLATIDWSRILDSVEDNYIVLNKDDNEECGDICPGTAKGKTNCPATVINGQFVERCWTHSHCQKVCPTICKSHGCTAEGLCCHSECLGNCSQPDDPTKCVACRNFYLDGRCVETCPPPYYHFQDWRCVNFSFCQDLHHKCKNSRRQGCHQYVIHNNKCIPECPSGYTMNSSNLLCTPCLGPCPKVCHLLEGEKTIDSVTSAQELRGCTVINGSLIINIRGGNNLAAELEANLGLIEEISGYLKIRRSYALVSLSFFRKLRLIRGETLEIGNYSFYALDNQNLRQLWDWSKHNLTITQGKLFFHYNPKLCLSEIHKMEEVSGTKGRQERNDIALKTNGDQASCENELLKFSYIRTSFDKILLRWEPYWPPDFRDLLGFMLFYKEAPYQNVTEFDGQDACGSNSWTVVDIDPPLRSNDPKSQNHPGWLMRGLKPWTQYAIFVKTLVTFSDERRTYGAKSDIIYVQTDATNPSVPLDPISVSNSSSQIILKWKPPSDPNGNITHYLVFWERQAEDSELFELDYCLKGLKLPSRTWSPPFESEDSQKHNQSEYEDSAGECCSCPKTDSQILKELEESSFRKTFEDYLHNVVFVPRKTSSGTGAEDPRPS
Insulin receptor (Homo sapiens), sequence (P06213 763-1382 limits assumed): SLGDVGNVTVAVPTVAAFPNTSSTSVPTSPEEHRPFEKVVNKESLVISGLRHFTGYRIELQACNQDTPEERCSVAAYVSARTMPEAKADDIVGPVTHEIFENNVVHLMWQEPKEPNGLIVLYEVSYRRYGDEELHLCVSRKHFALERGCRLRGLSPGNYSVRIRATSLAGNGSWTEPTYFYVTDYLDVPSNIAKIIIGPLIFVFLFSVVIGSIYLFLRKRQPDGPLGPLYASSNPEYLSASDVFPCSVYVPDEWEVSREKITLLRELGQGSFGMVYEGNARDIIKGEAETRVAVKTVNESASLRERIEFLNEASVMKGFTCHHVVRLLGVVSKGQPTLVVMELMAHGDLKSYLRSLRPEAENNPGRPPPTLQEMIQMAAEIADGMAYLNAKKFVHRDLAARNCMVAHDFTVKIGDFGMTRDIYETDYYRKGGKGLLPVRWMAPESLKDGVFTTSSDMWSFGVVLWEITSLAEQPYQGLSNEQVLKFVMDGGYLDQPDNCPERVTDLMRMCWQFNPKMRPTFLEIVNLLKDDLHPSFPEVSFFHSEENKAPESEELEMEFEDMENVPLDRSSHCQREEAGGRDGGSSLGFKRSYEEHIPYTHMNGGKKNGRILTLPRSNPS
Tyrosine-protein kinase BTK (Homo sapiens), sequence (Q06187 whole entry): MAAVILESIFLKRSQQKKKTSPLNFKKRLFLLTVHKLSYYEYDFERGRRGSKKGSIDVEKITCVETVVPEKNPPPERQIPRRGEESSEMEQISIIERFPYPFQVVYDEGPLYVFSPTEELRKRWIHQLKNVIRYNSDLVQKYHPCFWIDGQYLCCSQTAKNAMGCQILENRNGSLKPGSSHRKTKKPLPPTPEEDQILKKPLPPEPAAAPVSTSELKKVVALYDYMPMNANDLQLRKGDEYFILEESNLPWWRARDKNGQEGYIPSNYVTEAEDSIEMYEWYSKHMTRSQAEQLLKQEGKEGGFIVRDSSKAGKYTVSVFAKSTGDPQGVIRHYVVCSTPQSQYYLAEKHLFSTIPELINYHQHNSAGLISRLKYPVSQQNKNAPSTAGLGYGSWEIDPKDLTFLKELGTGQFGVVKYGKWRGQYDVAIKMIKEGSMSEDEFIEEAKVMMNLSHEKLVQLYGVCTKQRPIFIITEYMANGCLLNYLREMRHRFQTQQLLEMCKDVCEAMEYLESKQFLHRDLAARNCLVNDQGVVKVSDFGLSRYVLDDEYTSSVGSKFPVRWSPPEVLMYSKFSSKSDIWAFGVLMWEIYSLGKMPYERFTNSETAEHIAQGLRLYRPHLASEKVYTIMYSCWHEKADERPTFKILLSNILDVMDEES

## C=CC(=O)Nc1cc(Nc2ncc(Br)c(Nc3ccc4c(c3)CCC4)n2)c(OC)cc1N1CCN(C)CC1
[1]
  inhibition: inactive
[2]
  inhibition: Dose-Dependent Effect
[3]
  inhibition: Dose-Dependent Effect
[4]
  inhibition: Dose-Dependent Effect
[5]
  IC50: 276 nM
[6]
  IC50: 2600 nM
[7]
  IC50: 3.2 nM
[8]
  IC50: 203 nM
[9]
  Activity: Non-Toxic
[10]
  Activity: Non-Toxic
[11]
  inhibition: Active
[12]
  Activity: Active
[13]
  Activity: Non-Toxic
[14]
  Activity: Non-Toxic
[15]
  Activity: Non-Toxic
[16]
  inhibition in vivo at 30 mg/kg: 77%
[17]
  inhibition in vivo at 15 mg/kg: 61%
[18]
  F: 35.58%
[19]
  AUC: 35.58 ng·h/mL
[20]
  Cmax: 452 ng/mL
[21]
  half-life: 3.54 h
[22]
  Vd: 4.83 L/kg
[23]
  clearance: 15.9 mL/min/kg
[24]
  AUC: 1052 ng·h/mL
[25]
  half-life: 5.17 h
[26]
  Cmax: 407 ng/mL
[27]
  inhibition: Active
[28]
  inhibition: Active
[29]
  inhibition: Active
[30]
  inhibition: Active
[31]
  inhibition: Active

Source: ChEMBL document CHEMBL5260822, “Structure-based design and synthesis of 2,4-diaminopyrimidines as EGFR L858R/T790M selective inhibitors for NSCLC” (Eur J Med Chem, 2017)
